Consider 98 molecules from ChEMBL document CHEMBL4513216, “Probing the Open Global Health Chemical Diversity Library for Multistage-Active Starting Points for Next-Generation Antimalarials” (ACS Infect Dis, 2020).

This data set is described as follows: Toxicity liver stage against HepG2, at 10uM. Further details: test concentration 10 uM, cell line HepG2-A16-CD81EGFP. It counts as cell-based. The following applies: human, HepG2-A16-CD81EGFP cells; read-out: INHIBITION
In outline:
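Uninfected HepG2-A16-CD81EGFP cells, 3 × 10^3 per well, 1536-well, plated on prespotted compound at 10 μM final, parasite-free screening media added to match infected plates; puromycin 10 μM positive, DMSO 0.5% negative; run in parallel with 48 h PbLuc assay at 37 °C, 5% CO2; viability by CellTiter-Glo luminescence, normalized to controls.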

On to `Fc1cccc(C(NCc2ncc[nH]2)c2ccccc2)c1` (stereo not drawn), for which the cytotoxicity at 10 µM came out at 1.35%.
For the molecule `CNS(=O)(=O)CC(=O)NC(c1cc(C)sc1C)C(C)C` (stereo not drawn), the cytotoxicity at 10 µM amounted to 0.918%.
The value for `CCOC(=O)N1CCN(C(=O)c2cc(OCC)c3ccoc3c2)CC1` was 41.5%; that for `CCNC(=O)C(C)NC(=O)Nc1ccccc1Cl` (stereo not drawn) was 5.72%; that for `CC(=O)NC1CCN(c2ncnc3c2c(C)nn3C)C1` (stereo not drawn) was -2.78%.
For `Cc1cccnc1NCCNC(=O)C1CCN(Cc2ccco2)CC1`, the cytotoxicity at 10 µM was -2.51%.
The value for `O=C(CCc1cccs1)N1CCCC(n2ccnc2)C1` (stereo not drawn) was -1.13%.
The figure for `O=S(=O)(C/C=C/c1ccccc1)Cc1nc(C2CC2)no1` is -12.4%; for `O=C(N1CCOCC1)N1CCC2(CC1)CN(c1ccccn1)CCO2` it is -78.2%.
The value for `Cc1ccc(CCCC(=O)N2CCN(C3CCCN(C)C3)CC2)s1` (stereo not drawn) was 5.82%; that for `Cc1ccc(-c2cnnc(NCC3CCOCC3)n2)o1` was -3.64%; that for `CN(C)C(=O)CN1C[C@H]2CC[C@@H](C1)N(C(=O)CCCn1cncn1)C2` was 0.612%.
Take `Cn1cc(C(=O)NCc2cncc3c2CCN(c2ccccn2)C3)cn1`: the cytotoxicity at 10 µM was -99.6%.
The figure for `O=C(c1cccc(-c2ncc[nH]2)c1)N1CC[C@H](CO)[C@@H](O)C1` is -0.462%.
The value for `CCOCCCNC(=O)c1cc(C)nc(N2CCCC2)n1` was 1.11%; that for `CC(C)c1ccc(S(=O)(=O)N2CCCC3(CCCN3S(C)(=O)=O)C2)cc1` (stereo not drawn) was -0.96%.
The value for `O=C(C1CCCCC1)N1CCC2(CC1)OCCO2` was 9.77%; that for `Cc1cnc(NC(=O)NCCOc2ncccc2Cl)s1` was 6.62%.
For the molecule `CS(=O)(=O)N1CCN2C(=O)N(C3CCCCC3)C[C@H]2C1`, the cytotoxicity at 10 µM worked out at 7.77%.
`COc1ccc2c(c1)OCC(Cc1cnccc1N)C2` (stereo not drawn): the cytotoxicity at 10 µM was determined as 4.28%.
The figure for `O=C(C1COc2ccccc2C1)N(CCO)Cc1ccccc1` (stereo not drawn) is 4.58%.
The value for `COC(=O)C1=C(C)N=C2SCC(=O)N2C1c1cnn(C)c1C` (stereo not drawn) was 4.01%.
The figure for `CC(OCC1CC1)C(=O)NCc1cccc(CN2CCCC2=O)c1` (stereo not drawn) is 3.05%; for `CC(NCCn1cccn1)c1ccccc1F` (stereo not drawn) it is -3.21%; for `F[C@@H]1CN(CC2CC2)C[C@@H]1OCc1nc2ncccc2[nH]1` it is 5.52%.
For the molecule `O=S(=O)(c1ccccc1)N1CCCC1c1cc[nH]n1` (stereo not drawn), the cytotoxicity at 10 µM was -6.58%.
The figure for `CN(C)CCNC(=O)c1cc2n(n1)CCN(C(=O)c1ccco1)C2` is 2.52%; for `Cc1noc(C)c1CN1C[C@@H](C(=O)O)[C@H](C(C)C)C1` it is 3.51%; for `Cn1nccc1C1CCN(Cc2csc(-c3ncccn3)n2)CC1` it is -1.91%.
For the molecule `CCC(=O)NCC(=O)NC(C)c1sc(-c2ccccc2F)nc1C` (stereo not drawn), the cytotoxicity at 10 µM came to 9.65%.
As for `CCC(C)(NCC(=O)NC(C)C)c1nc(C)cs1` (stereo not drawn), the cytotoxicity at 10 µM was -2.06%.
The value for `CCNC(=O)C1CCCN(Cn2nc(C(C)(C)C)ccc2=O)C1` (stereo not drawn) was 10.1%.
The figure for `Cc1nn(C)c(C)c1NC(=O)CN1CCCC1c1c(C)nn(C)c1C` (stereo not drawn) is -6.44%; for `CCCS(=O)(=O)N1CCC(Nc2c(F)cc(C#N)cc2F)CC1` it is 1.34%.
The value for `CCc1ccc2c(c1)C(CCNC(=O)c1sccc1C)C(=O)N2` (stereo not drawn) was -52.3%.
Turning to `Cc1cccnc1NC(=O)NC(CCO)C(C)(C)C` (stereo not drawn), the cytotoxicity at 10 µM amounted to 2.3%.
As to `Cc1cc(CNC2CCc3nc(C(C)C)nn3C2)on1` (stereo not drawn), the cytotoxicity at 10 µM is 7.61%.
Take `Cc1nn(C)c(C)c1CN(Cc1cccn1-c1ccccn1)C(C)C`: the cytotoxicity at 10 µM amounted to 0.936%.
The value for `COc1ccccc1C1(C(=O)N2CCN(CC(C)O)CC2)CC1` (stereo not drawn) was -3.51%; that for `CCc1nc(N)nc(NCc2cnn3cccnc23)c1C` was 52.5%; that for `c1csc(CCN2CCCC2c2noc(C3CC3)n2)c1` (stereo not drawn) was 9.15%.
The value for `Cc1cc(C)n(-c2ccc3nnc(C)n3n2)n1` was 17.8%; that for `C/C=C(\C)CN1C[C@H](NC(=O)CN2CCCC2=O)[C@@H](c2ccc(C)o2)C1` was 10.8%; that for `COc1cccc(CNCc2c(C(C)C)nn(C)c2N(C)C)c1OC` was 1.87%.
The figure for `CC(C)(C)c1ccn(C2(C(=O)O)CCN(c3ncccc3C#N)CC2)n1` is -7.6%; for `CN(C(=O)Nc1nncs1)C1CCN(c2ccccc2Cl)C1=O` (stereo not drawn) it is -7.04%.
As to `CCCc1cc(NC2CCN(Cc3ccccn3)CC2)n2nccc2n1`, the cytotoxicity at 10 µM is -3.91%.
On to `CC(C)[C@@H]1CN(S(=O)(=O)Cc2ccccc2)C[C@H]1NS(=O)(=O)N(C)C`, for which the cytotoxicity at 10 µM was -0.625%.
The value for `O=S(=O)(CCCN1CCCC1Cn1cccn1)c1ccccc1` (stereo not drawn) was -5.18%; that for `O=S(=O)(CCc1ccccc1Cl)CC(O)CO` (stereo not drawn) was 10.7%.
With `Cc1nc(N2CCN(C(=O)c3ccco3)CC2)c2c(n1)c(C)nn2C`, the cytotoxicity at 10 µM was found to be 12.1%.
The figure for `O=C(CCCn1nnc(-c2ccc(F)cc2)n1)N1CCOCC(CO)C1` (stereo not drawn) is 16.2%.
The value for `O=C(c1ccn(-c2cccc(F)c2)n1)N1CCN(CCO)CC1` was -4.67%; that for `Cc1cnc(CCNC(=O)C2CN(C(=O)Cc3ccc(F)cc3)C2)s1` was 0.82%; that for `O=C(c1cc(-n2cnnn2)ccc1Cl)N1CCC2(CC1)OCCO2` was -1.66%.
As for `COc1cc(NCC(c2ccccn2)N(C)C)ncn1` (stereo not drawn), the cytotoxicity at 10 µM is -57.4%.
For `CN(C)c1cc(C(=O)N2CCCN(Cc3cscn3)CC2)ccn1`, the cytotoxicity at 10 µM was -15%.
The figure for `Cn1cnc2c1CCN(Cc1cccc(C(N)=O)c1)C2` is -16.8%; for `COCCN1CCN(C(C)c2nc(C3CC3)no2)CC1` (stereo not drawn) it is -8.36%; for `COc1cccc(CN(C)Cc2ccccc2C#N)c1OC` it is -5.92%.
Turning to `Cc1ccc(CN2CCC3(CC2)C(=O)N(CC(C)C)CCN3C)s1`, the cytotoxicity at 10 µM was -3.63%.
As for `C[C@H]1CN(Cc2cnn(C)c2)C[C@@]12CCN(Cc1cccnc1)C2=O`, the cytotoxicity at 10 µM came out at 8.99%.
The figure for `Cc1nc(C2CCCN2CCCS(=O)(=O)N(C)C)no1` (stereo not drawn) is -4.69%.
For `CN(C(=O)Cc1ccc2c(c1)OCCO2)C1CCCCC1`, the cytotoxicity at 10 µM worked out at 2.89%.
As for `COC(=O)c1ccc(CN(C(C)C)C(C)C)o1`, the cytotoxicity at 10 µM was determined as 2.21%.
Consider `COC1COC2(CCN(C(=O)c3ncccn3)CC2)C1` (stereo not drawn), for which the cytotoxicity at 10 µM stood at 6.07%.
The figure for `Cc1cnn(CC(=O)N2CCCN(c3ncccc3C#N)CC2)c1` is -4.37%; for `CCc1ccc(CN2CCN(c3ccc(Cl)nn3)CC2)nc1` it is -2.98%.
The value for `CN(C)C(=O)n1c(C(=O)NC(C)(C)CO)cc2c1c1ccccc1n2C` was -76.2%; that for `O=C([C@@H]1C[C@@H]2CCN(Cc3ccco3)C[C@H]2O1)N1CCCO1` was 4.78%; that for `CN(Cc1ccco1)C1CCC12CCN(C(=O)c1ccnnc1)CC2` (stereo not drawn) was 0.081%.
On to `CC(NC(=O)NCCCN(C)S(C)(=O)=O)c1ccc(C#N)cc1` (stereo not drawn), for which the cytotoxicity at 10 µM is -5.77%.
Take `C[C@@H]1CN(C(=O)C2CCS(=O)(=O)CC2)C[C@]1(C)O`: the cytotoxicity at 10 µM is -4.11%.
The value for `Cc1cc(C)c(OCC(=O)NS(=O)(=O)c2cccnc2)c(C)c1` was -1.35%; that for `CCC(=O)Nc1ccc2c(ccn2CCOC)c1` was 3.54%.
The figure for `COCC(=O)N1CCN(C(=O)c2cccs2)C[C@H]1C(=O)OC` is -0.655%; for `O=C(c1cocn1)N1CCC2(CC1)CC(Oc1ccccn1)CO2` (stereo not drawn) it is 9.34%; for `Cc1cc(NC(=O)Cn2ccc(=O)c3ccccc32)[nH]n1` it is -146%.
In the case of `CN1CCN(S(=O)(=O)c2cccc(S(=O)(=O)C3CCS(=O)(=O)C3)c2)CC1` (stereo not drawn), the cytotoxicity at 10 µM was determined as 6.29%.
Regarding `C[C@@H]1CN(C(=O)CCCN2CCCC2)CC[C@@]1(O)C1CCOCC1`, the cytotoxicity at 10 µM was -0.422%.
With `O=C1CCC(c2nc(C3CCN(C(=O)C4CC4)CC3)no2)N1` (stereo not drawn), the cytotoxicity at 10 µM is -1.7%.
The figure for `CC(C)Oc1cccc(C(O)CNC(=O)Nc2cccs2)c1` (stereo not drawn) is 2.19%; for `CN(C)c1cnnc(N2CCN(C(=O)Cc3ccccc3)CC2)c1` it is 5.5%.
The value for `CN(CCc1ccccc1)c1cnn(CC(=O)N2CCSCC2)c(=O)c1` was -8.74%.
The value for `O=C(c1cnc(Nc2ccccc2)nc1)N1CCCC2(CCNC2)C1` (stereo not drawn) was -6.57%.
Consider `Cc1ncnc2c1CCN(S(=O)(=O)C1CC1)CC2`, for which the cytotoxicity at 10 µM is -108%.
`N#Cc1ccc(SCCCO)c(F)c1`: the cytotoxicity at 10 µM was determined as 5.11%.
In the case of `Cc1csc(C(=O)N2CCC(S(C)(=O)=O)C2)c1` (stereo not drawn), the cytotoxicity at 10 µM was -5.21%.
Consider `CC(C)OCCS(=O)(=O)N1CCN(Cc2ccco2)CC1`, for which the cytotoxicity at 10 µM is -11.3%.
The value for `CC(C)c1nnc(NC(=O)N(C)Cc2ccncc2)s1` was 5.28%; that for `Cc1nc(C)n(CC2CN(CCCOc3ccccc3C)CCO2)n1` (stereo not drawn) was 5.63%.
The figure for `COc1ccc2c(c1)[C@@H](CCNC(C)=O)CC(C)(C)O2` is -6.33%; for `Cn1cc(Cl)c(C(=O)N2CCCN(C3Cc4ccccc4C3)CC2)n1` it is -4.86%; for `Cc1n[nH]c(C)c1CCCN(C)c1cc(N(C)C)ncn1` it is -3.37%.
Consider `COCCCNc1ncc(-c2cccc(F)c2)c(-c2nccn2C)n1`, for which the cytotoxicity at 10 µM worked out at 8.97%.
The value for `COc1c(NS(=O)(=O)c2cc(C)ccc2C)c(C)nn1C` was 0.259%; that for `COCCCN1CC2(CCCCN2C(=O)c2ccsc2)CC1=O` (stereo not drawn) was 5.03%; that for `COc1c(C)cnc(CNC(=O)c2cc(C)nc3onc(C)c23)c1C` was -0.947%.
